# An excerpt weighted towards active compounds, which were near 4.6% of everything screened.
# OX1R antag-1: OX1R (HCRTR1) antagonists, primary screen, fluorescence, CHO/OX1R cells, Fluo-8 calcium, orexin A. inhibition, % at 5 µM. 330,000 tested, 0.43% active. Fluo-8 calcium fluorescence. Orexin/Hypocretin receptor type 1 (Homo sapiens), O43613;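 active = inhibition above its plate's threshold, mean inhibition of all tested compounds on the plate plus 3 SD, cut at about 37% in these data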;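 note: 0% = orexin A challenge wells and 100% = SB-334867-A antagonist wells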
# GPR7 antagonist: GPR7 receptor antagonists, primary screen, cell-based, fluorescence, single concentration; Neuropeptides B/W receptor type 1 (Homo sapiens), P48145; GPR7-expressing cells, fluorescence antagonist assay; inhibition, % at 4.4 µM; 290,000 tested, 1.1% active; AID 1861, 2009; in the data active = inhibition above about 16%, passing the limit was not always enough;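 note: cells stimulated with the agonist NPW; 0% = agonist with vehicle and 100% = vehicle without agonist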
# Target sequence (P48145 whole entry, looked up): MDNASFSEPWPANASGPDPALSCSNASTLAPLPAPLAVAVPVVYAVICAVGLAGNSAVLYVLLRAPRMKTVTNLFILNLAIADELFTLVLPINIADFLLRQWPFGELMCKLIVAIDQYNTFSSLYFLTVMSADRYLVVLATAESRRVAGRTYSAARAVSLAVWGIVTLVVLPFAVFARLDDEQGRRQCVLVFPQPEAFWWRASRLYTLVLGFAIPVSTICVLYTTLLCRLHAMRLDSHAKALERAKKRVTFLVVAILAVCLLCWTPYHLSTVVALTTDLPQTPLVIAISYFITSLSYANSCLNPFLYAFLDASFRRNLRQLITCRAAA
# OX1R antag-2: antagonists of human orexin 1 receptor (OX1R); inhibition, % at 6.6 µM; 330,000 tested, 1.8% active; OX1R-expressing cells, FRET antagonist read-out; Orexin/Hypocretin receptor type 1 (Homo sapiens), O43613; in the data active = inhibition mostly above about 38%, no sharp cut-off; inactive = mostly below about 40%;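 note: 0% = agonist challenge alone and 100% = reference antagonist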
# TAAR1 antagonist: human TAAR1 antagonists, primary screen, Fluo-8 calcium fluorescence, CHO RD-HGA16 cells. antagonist. inhibition, % at 3 µM. 360,000 tested, 1.5% active. AID 624466, 2012;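 active = inhibition above a per-plate cutoff, the mean inhibition of test compounds on that plate plus 3 SD, cut at about 49% in these data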;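 note: 0% = DMSO plus EC80 beta-PEA response and 100% = DMSO alone without agonist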
#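 Material: CHO RD-HGA16 cells bearing hTAAR1; compound dosing: one-point dosing, 3 µM nominal final; schedule: dye loading 75 min at 37 °C, then 30 min room temperature; measured by: calcium fluorescence with Fluo-8; control set: vehicle and agonist controls; replication: n of 1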
# CHO parental Ca: ATP-evoked calcium signal inhibitors, parental CHO, primary screen, counter-screen for OX1R antagonist project, cell-based, fluorescence, Fluo-8 calcium dye. parental CHO-K1, ATP-induced calcium, Fluo-8 fluorescence. inhibition, % at 5.6 µM. 330,000 tested, 0.63% active;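 active = inhibition above that plate's mean sample inhibition plus 3 SD, cut at about 26% in these data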;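 note: 0% = ATP-challenged DMSO wells and 100% = DMSO wells without ATP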
#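 test system = CHO parental line | reagent = ATP stimulus | measured by = intracellular calcium via Fluo-8 no-wash fluorescent dye | control set = ATP and no-ATP DMSO wells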
# TAAR1 agonist: human TAAR1 agonists, primary screen, Fluo-8 calcium fluorescence, CHO RD-HGA16 cells. Trace amine-associated receptor 1 (Homo sapiens), Q96RJ0. activation, % at 3 µM. vehicle wells 0%, saturating PEA agonist 100%. 360,000 tested, 0.99% active. AID 624467, 2012;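 active = activation above the mean activation of all test compounds in the run plus 3 SD, cut at about 38% in these data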
#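 Assay system – CHO-derived RD-HGA16 cells with stable Gα16 and human TAAR1 · Compound dosing – one-point dosing at 3 µM (nominal) · Incubation – 17-24 h seeding, 75 min 37 °C dye, 30 min RT · Measured by – kinetic Fluo-8 calcium fluorescence · Control set – DMSO vehicle as 0%, PEA at EC100 as 100% · Repeats – single well for each compound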
# Numbers without * were called inactive; nt = no result shown.
SMILES,OX1R antag-1,GPR7 antagonist,OX1R antag-2,TAAR1 antagonist,CHO parental Ca,TAAR1 agonist
Cc1cc(=O)oc2c3c(cc(OCC(=O)NCc4cccnc4)c12)OC(C)(C)CC3,-36,3,11,-3,-20,2
COc1ccc(NC(=O)[C@@H]2CC=C[C@@H]3CCN(Cc4ccccc4)C(=O)[C@@H]32)cc1,-10,nt,41,6,-16,9
O=C(COC(=O)/C=C/c1ccc(Cl)cc1)Nc1ccc2c(c1)OCCO2,-15,-8,11,54*,5,42*
COc1ccccc1-c1nnc2sc(-c3cc4ccccc4o3)nn12,-9,18*,12,-15,1,0
COc1ccc(C=C2SC(=O)NC2=O)cc1OC,nt,nt,nt,8,nt,1
COC(=O)C1=C(C)N(C)C(=NCc2cc(OC)c(OC)c(OC)c2)NC1c1cccc(Cl)c1 (centres undefined),nt,nt,nt,-10,nt,1
CC(=O)Nc1cccc(NC(=O)Nc2ccc(C(C)=O)cc2)c1,-9,-15,5,0,-13,5
O=C(Nc1ccccc1)c1cc2ccc3ccccc3c2s1,-3,-23,51*,-45,-25,0
O=C(O)CNc1nc(Cl)ccc1[N+](=O)[O-],-10,-12,64*,3,-1,2
CCCCN1CC(N(C)CCN(C)C)CS1(=O)=O (centres undefined),nt,nt,nt,-6,nt,2
CCN=C1NC(c2ccc(F)cc2)C(C(=O)OC)=C(C)N1Cc1ccc(C(F)(F)F)cc1 (centres undefined),nt,nt,nt,45,nt,28
NC(CO)c1csc(NC(=O)Nc2cccc(Cl)c2)n1 (centres undefined),nt,nt,nt,-3,nt,3
COc1cc(N)c(Cc2nccc3cc(OC)c(OC)cc23)cc1OC,-20,-6,19,-4,-24,5
CN(C)c1ccc(/C=C/c2ccc3ccccc3[n+]2C)cc1,14,0,163*,1,0,1
CCC1Sc2ccc(S(=O)(=O)Nc3ccc(OC)cc3)cc2NC1=O (centres undefined),8,18,2,24,8,56*
O=C(C(=O)N1CCN(C(=O)c2ccccc2C(F)(F)F)CC1)c1cccc(C(F)(F)F)c1,nt,nt,nt,-11,nt,3
Cc1nnc(-n2cccc2)s1,nt,nt,nt,3,nt,1
CCCCOc1ccc(C(=O)Nc2ccncc2)cc1,45*,1,61,2,42*,-1
Cc1ccc(C(C)C)c(OCCn2c(=O)oc3ccccc32)c1,-1,-8,23,72*,6,13
Cc1cccnc1NC(=O)Nc1cccc2ccccc12,-10,-1,45*,-1,-22,0
O=C(Cc1ccc(Cl)cc1)Nc1ccc(SC(F)F)cc1,4,0,-2,55*,18,3
COc1cc(/C=C(\C#N)c2nc3ccccc3s2)ccc1OCC(=O)Nc1ccccc1,43,-6,12,nt,46*,nt
CCOC(=O)C1=C(c2ccccc2)NC(=O)NC1c1ccc(O)c(OCC)c1 (centres undefined),-10,-7,14,-12,-6,1
Cc1c(C(=O)NC(=S)NCC(C)C)oc2ccccc12,-9,-7,12,-14,-9,1
COc1ccc(-c2noc(CCC(=O)Nc3ccc4c(c3)OCCO4)n2)cc1,16,-5,27,7,13,18
Cc1ccccc1OCCn1cc(/C(N)=N/O)c2ccccc21,-15,13,23,2,6,8
COC(=O)C1=C(C)N(Cc2ccccc2C(F)(F)F)C(=NCc2cccc(C(F)(F)F)c2)NC1c1cccc(Cl)c1 (centres undefined),nt,nt,nt,-42,nt,4
CCOC(=O)c1nn(-c2ccc(F)cc2)c(-c2ccccc2)c1C(=O)c1ccccc1,-11,-5,30,0,-18,1

# Source: PubChem BioAssay
